# Measurements reported in ChEMBL document CHEMBL1143088, “Non-acidic pyrazole EP1 receptor antagonists with in vivo analgesic efficacy” (Bioorg Med Chem Lett, 2008).
# How the values were obtained:
# Blood [1] = assay: Drug uptake in FCA-induced hypersensitivity rat blood at 1 mg/kg, po administered with NMP as vehicle; type: ADME, organism-based; parameters: dose 1 mg/kg, route oral; details: in vivo, read-out: Drug uptake
# In short: (§1)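 CFA inflammatory pain rats dosed orally at 1, 3 and 10 mg/kg in 2% NMP, 2% miglyol, 2% solutol–Kleptose in water; samples taken 1 h post-dose. Blood levels mean of seven rats; brain level at 10 mg/kg only, mean of three rats.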
# Blood [2] = assay: Drug uptake in FCA-induced hypersensitivity rat blood at 10 mg/kg, po administered with NMP as vehicle; type: ADME, organism-based; parameters: dose 10 mg/kg, route oral; details: in vivo, read-out: Drug uptake; in short: as §1
# Brain = assay: Drug uptake in FCA-induced hypersensitivity rat brain at 10 mg/kg, po administered with NMP as vehicle; type: ADME, organism-based; parameters: dose 10 mg/kg, route oral; details: read-out: Drug uptake, in vivo; in short: as §1
# [3] = Ratio of drug level in brain to blood in FCA-induced hypersensitivity rat at 10 mg/kg, po administered with NMP as vehicle; type: ADME, organism-based; parameters: dose 10 mg/kg, route oral
# In short: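 CFA inflammatory pain model in rats, oral dosing at 1, 3 and 10 mg/kg in 2% NMP, 2% miglyol and 2% solutol–Kleptose in water. Samples taken 1 h post-dose with the weight-bearing readout. Brain concentration measured at 10 mg/kg only; brain:blood ratio is the mean of three rats, with blood levels the mean of seven.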
# [4] = Ratio of drug level in brain to blood in FCA-induced hypersensitivity rat at 10 mg/kg, po administered with DMSO and PEG400 as vehicle; type: ADME, organism-based; parameters: dose 10 mg/kg, route oral
# In short: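 Rats with CFA-induced inflammatory pain dosed orally at 1, 3, 10 (and 30) mg/kg in 1% DMSO, 66% PEG400, 33% water. Blood and brain sampled 1 h post-dose, alongside the weight-bearing readout. Brain:blood ratio taken from the 10 mg/kg group, mean of seven rats.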
# [5] = molecular target: T1, Prostaglandin E2 receptor EP1 subtype (Homo sapiens, UniProt P34995); assay: Displacement of [3H]PGE2 from human PGE2-EP1 receptor expressed in CHO-K1 cells; type: cell-based
# T1 sequence (P34995 whole entry): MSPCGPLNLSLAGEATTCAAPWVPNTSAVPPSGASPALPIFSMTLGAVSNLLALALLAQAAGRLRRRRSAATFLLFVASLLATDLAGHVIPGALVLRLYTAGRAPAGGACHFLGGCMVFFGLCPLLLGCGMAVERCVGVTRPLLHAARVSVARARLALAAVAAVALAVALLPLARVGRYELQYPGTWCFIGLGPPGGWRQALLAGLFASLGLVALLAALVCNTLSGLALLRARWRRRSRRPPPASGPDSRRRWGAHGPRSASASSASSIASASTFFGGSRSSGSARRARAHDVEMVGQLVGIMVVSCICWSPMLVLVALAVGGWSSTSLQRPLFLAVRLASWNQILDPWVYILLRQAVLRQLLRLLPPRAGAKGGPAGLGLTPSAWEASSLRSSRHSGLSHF
# [6] = Distribution coefficient, logD at pH 7.4; type: physicochemical; details: octanol/water
# In short: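 Distribution coefficient between n-octanol and water buffered to pH 7.4; log10 of ratio of equilibrium concentrations of all species.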
# [7] = molecular target: T1, Prostaglandin E2 receptor EP1 subtype; assay: Antagonist activity at PGE2-EP1 receptor assessed as PGE2-induced response by schild analysis; type: functional; details: read-out: pA2 (converted)
# [8] = molecular target: T1, Prostaglandin E2 receptor EP1 subtype; assay: Antagonist activity at PGE2-EP1 receptor assessed as PGE2-induced intracellular calcium mobilization; type: functional, cell-based
# [9] = molecular target: T2, Prostaglandin E2 receptor EP3 subtype (Homo sapiens, UniProt P43115); assay: Antagonist activity at PGE2-EP3 receptor assessed as PGE2-induced intracellular calcium mobilization; type: functional, cell-based
# T2 sequence (P43115 whole entry): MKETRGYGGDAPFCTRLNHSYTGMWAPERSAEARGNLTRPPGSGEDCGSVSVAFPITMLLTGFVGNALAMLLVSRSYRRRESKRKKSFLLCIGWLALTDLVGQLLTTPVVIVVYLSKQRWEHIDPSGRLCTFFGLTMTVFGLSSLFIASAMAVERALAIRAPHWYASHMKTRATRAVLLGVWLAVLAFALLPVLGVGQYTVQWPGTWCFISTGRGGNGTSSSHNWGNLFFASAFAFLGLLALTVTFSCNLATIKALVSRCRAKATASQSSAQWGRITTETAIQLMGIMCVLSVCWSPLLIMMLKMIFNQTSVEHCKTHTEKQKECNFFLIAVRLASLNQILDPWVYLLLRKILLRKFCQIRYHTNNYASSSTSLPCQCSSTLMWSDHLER
# Cytochrome P450 1A2 = molecular target: T3, Cytochrome P450 1A2 (Homo sapiens, UniProt P05177); assay: Inhibition of CYP1A2; type: ADME
# T3 sequence (P05177 whole entry): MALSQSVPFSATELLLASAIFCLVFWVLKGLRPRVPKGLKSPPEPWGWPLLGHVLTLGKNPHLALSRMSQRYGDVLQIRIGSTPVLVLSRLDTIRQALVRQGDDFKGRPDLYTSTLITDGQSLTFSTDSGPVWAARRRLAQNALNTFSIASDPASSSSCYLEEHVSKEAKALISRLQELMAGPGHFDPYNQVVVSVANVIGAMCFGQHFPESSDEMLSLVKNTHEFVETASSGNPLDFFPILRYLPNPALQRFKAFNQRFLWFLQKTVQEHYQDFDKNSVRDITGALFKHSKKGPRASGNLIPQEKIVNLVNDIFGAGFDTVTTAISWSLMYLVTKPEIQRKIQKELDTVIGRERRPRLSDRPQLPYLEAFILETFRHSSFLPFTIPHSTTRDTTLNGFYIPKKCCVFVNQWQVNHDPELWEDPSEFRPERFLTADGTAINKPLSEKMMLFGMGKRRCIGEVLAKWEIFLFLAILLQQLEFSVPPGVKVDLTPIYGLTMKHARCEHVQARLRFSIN
# Cytochrome P450 2C19 = Cytochrome P450 2C19 (Homo sapiens, UniProt P33261); assay: Inhibition of CYP2C19; type: ADME
# Cytochrome P450 2C19, sequence (P33261 whole entry): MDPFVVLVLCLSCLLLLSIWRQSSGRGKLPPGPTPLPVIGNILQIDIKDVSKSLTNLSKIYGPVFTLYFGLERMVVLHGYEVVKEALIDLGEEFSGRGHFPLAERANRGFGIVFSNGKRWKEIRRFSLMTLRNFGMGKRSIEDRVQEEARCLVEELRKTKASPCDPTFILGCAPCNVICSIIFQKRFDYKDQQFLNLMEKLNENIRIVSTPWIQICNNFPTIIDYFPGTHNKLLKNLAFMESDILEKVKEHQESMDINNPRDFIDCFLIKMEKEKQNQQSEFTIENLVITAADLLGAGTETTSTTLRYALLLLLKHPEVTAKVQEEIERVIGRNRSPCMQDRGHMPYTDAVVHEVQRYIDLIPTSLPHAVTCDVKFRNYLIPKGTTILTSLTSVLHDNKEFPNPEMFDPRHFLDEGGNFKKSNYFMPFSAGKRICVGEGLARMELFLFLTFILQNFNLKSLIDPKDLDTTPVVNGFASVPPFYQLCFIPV
# Cytochrome P450 2C9 = Cytochrome P450 2C9 (Homo sapiens, UniProt P11712); assay: Inhibition of CYP2C9; type: ADME
# Cytochrome P450 2C9, sequence (P11712 whole entry): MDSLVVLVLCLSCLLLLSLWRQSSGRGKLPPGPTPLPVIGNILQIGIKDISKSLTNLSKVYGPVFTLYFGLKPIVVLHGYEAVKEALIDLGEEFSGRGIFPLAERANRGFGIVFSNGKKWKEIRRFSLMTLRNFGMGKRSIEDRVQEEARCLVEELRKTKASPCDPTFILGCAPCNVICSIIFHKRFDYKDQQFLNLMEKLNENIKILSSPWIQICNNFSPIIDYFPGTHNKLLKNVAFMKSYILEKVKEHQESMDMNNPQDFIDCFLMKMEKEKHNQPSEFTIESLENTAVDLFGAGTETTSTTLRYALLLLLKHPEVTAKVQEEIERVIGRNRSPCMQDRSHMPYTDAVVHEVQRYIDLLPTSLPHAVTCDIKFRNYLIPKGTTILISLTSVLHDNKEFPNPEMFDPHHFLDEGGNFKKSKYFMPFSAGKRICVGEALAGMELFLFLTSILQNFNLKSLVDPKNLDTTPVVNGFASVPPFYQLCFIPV
# Cytochrome P450 2D6 = Cytochrome P450 2D6 (Homo sapiens, UniProt P10635); assay: Inhibition of CYP2D6; type: ADME
# Cytochrome P450 2D6, sequence (P10635 whole entry): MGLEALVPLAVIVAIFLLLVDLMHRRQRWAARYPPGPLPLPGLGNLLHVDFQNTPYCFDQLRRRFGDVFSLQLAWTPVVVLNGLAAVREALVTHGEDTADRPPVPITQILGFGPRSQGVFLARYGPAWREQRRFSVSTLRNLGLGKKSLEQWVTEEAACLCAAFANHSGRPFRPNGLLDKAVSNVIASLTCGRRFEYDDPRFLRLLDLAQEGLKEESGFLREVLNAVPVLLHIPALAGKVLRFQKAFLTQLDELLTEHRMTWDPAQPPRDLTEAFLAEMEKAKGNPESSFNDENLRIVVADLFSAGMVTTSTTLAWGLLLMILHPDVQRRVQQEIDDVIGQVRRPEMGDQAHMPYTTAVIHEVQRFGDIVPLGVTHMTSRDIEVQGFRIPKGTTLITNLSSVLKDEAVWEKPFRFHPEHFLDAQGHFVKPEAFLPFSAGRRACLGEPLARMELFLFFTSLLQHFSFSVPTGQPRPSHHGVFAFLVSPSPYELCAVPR
# Cytochrome P450 3A4 = Cytochrome P450 3A4 (Homo sapiens, UniProt P08684); assay: Inhibition of CYP3A4; type: ADME
# Cytochrome P450 3A4, sequence (P08684 whole entry): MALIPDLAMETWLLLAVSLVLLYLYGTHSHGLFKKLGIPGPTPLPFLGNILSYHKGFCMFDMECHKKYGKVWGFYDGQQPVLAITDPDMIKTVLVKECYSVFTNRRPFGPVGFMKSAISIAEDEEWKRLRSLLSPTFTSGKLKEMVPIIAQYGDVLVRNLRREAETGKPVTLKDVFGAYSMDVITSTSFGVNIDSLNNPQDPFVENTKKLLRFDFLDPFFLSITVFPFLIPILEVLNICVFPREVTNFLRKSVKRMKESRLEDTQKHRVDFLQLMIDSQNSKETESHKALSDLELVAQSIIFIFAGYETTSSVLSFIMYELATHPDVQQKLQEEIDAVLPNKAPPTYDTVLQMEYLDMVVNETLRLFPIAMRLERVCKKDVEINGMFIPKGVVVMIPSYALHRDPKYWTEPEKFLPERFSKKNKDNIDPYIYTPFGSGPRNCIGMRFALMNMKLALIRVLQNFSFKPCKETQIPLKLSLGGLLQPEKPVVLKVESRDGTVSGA
# Rattus norvegicus [10] = assay: Reversal of FCA-induced hypersensitivity in orally dosed rat assessed as reduction in weight bearing administered with NMP as vehicle; type: functional; details: po
# In short: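 Oral dosing in the rat CFA inflammatory pain model was at 1, 3 and 10 mg/kg. The vehicle was 2% NMP, 2% miglyol and 2% solutol–Kleptose in water. Weight bearing was assessed 1 h post-dose. Blood was sampled at 1 h (seven rats), and brain at 10 mg/kg (three rats). ED50 was given in mg/kg.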
# Rattus norvegicus [11] = assay: Reversal of FCA-induced hypersensitivity in orally dosed rat assessed as reduction in weight bearing administered with DMSO and PEG400 as vehicle; type: functional; details: po
# In short: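 Rats with CFA-induced inflammatory pain were dosed orally at 1, 3 and 10 mg/kg or 1, 3, 10 and 30 mg/kg. The vehicle was 1% DMSO, 66% PEG400 and 33% water. Weight bearing was read 1 h post-dose and samples were taken then. Brain:blood ratio was measured in the 10 mg/kg group (n=7). ED50 was derived in mg/kg.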
# Blood [12] = assay: Drug uptake in FCA-induced hypersensitivity rat blood at 3 mg/kg, po administered with NMP as vehicle; details: in vivo
smiles,measurement,setting,value
Cc1cc(NC(=O)OC(C)C)nn1Cc1cc(Cl)ccc1OCc1ccccc1,concentration,Blood [1],153 nM
same,concentration,Blood [2],1400 nM
same,concentration,Brain,3330 nM
same,Kp,[3],2.2
same,Kp,[4],1.73
same,IC50,[5],0.0316 µM
same,logD,[6],> 3.7
same,Kb,[7],0.00794 µM
same,Ki,[8],0.0501 µM
same,Ki,[9],> 10 µM
same,IC50,Cytochrome P450 1A2,7.8 µM
same,IC50,Cytochrome P450 2C19,> 100 µM
same,IC50,Cytochrome P450 2C9,17 µM
same,IC50,Cytochrome P450 2D6,> 100 µM
same,IC50,Cytochrome P450 3A4,> 81 µM
same,ED50,Rattus norvegicus [10],4.6 mg/kg
same,ED50,Rattus norvegicus [11],1.89 mg/kg
same,concentration,Blood [12],749 nM
